Series [1] deals with Mycobacterium tuberculosis. As to the kind of experiment: Antimycobacterial activity against Mycobacterium tuberculosis H37Ra ATCC 25177 assessed as inhibition of bacterial growth incubated for 10 days by liquid broth microdilution method. It counts as functional. As to conditions: H37Ra ATCC 25177, 240 h, time 10 day. Put shortly:
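Log-phase H37Ra (OD₆₀₀ 0.4–0.6) was grown in 7H9 with D-pantothenic acid, amino acids, 0.2% glycerol, 0.05% Tween 80 and 10% ADS, then diluted to OD₆₀₀ 0.005 (1.0×10⁶ CFU/ml). Compounds were two-fold serially diluted in 7H9, and plates were incubated for 10 days at 37 °C in 5% CO₂. MIC was the lowest concentration without visible turbidity.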
For orientation: Broth dilution looks for growth in wells or tubes with falling amounts of substance.

In series [2] the test system is Staphylococcus aureus. The experiment in a line: Antibacterial activity against Staphylococcus aureus ATCC 29213 assessed as inhibition of bacterial growth incubated for 18 to 24 hrs by two-fold serial dilution method. The class given is functional. The following applies: time 18-24 hrs. Put shortly: (§1)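 Broth microdilution in cation-adjusted Mueller Hinton broth with two-fold serial dilutions. Inoculum came from overnight cultures on Mueller Hinton agar, set to OD600 0.08-0.1 and diluted 100-fold, then added 1:1 to the compound wells. Plates were incubated at 37 °C for 18-24 h and read visually. MIC is the lowest concentration with no turbidity.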

The test system of the next series is Pseudomonas aeruginosa. As to the kind of experiment: Antibacterial activity against Pseudomonas aeruginosa PAO1 ATCC 15692 assessed as inhibition of bacterial growth incubated for 18 to 24 hrs by two-fold serial dilution method. It counts as functional. As to conditions: time 18-24 hrs. Put shortly: as §1
Series [3] deals with Staphylococcus aureus. As to the kind of experiment: Antibiofilm activity against Staphylococcus aureus ATCC 29213 assessed as inhibition of biofilm formation incubated for 24 hrs by crystal violet staining based analysis. It counts as functional. A digest of the protocol: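 Biofilm formation assay with inoculum at OD600 0.015 from overnight culture. Twelve two-fold dilutions (128 to 0.06 µg/ml) were made in MHB with 2% sucrose in flat-bottom polystyrene wells and incubated at 37 °C for 24 h. Wells were washed with PBS pH 7.4, fixed with methanol, stained with 0.1% crystal violet, eluted with 95% ethanol and read at A595. MBIC50 is the lowest concentration giving ≥50% inhibition versus untreated culture.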

For series [4], the system named is Staphylococcus aureus. The experiment in a line: Antibacterial activity against one-step ciprofloxacin resistant mutant of Staphylococcus aureus ATCC 29213 assessed as inhibition of bacterial growth by liquid broth microdilution assay. The class given is functional. A digest of the protocol: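 One-step ciprofloxacin-resistant mutants were raised by plating log-phase cells adjusted to 10¹⁰ CFU/ml on ciprofloxacin-containing Mueller-Hinton agar for 48 h at 37 °C, then passaging picked colonies on ciprofloxacin plates. Mutants with a more than eightfold rise in ciprofloxacin MIC were kept. MIC was read by broth microdilution: two-fold dilutions in cation-adjusted MHB, and inoculum of OD₆₀₀ 0.08–0.1 diluted hundredfold. Plates ran 18–24 h at 37 °C, and MIC was the lowest concentration with no visible turbidity.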

In series [5] the test system is Staphylococcus aureus. The experiment in a line: Antibacterial activity against methicillin-resistant Staphylococcus aureus assessed as inhibition of bacterial growth. The class given is functional.
Series [6] can be described thus: Cytotoxicity against human HepG2 cells assessed as reduction in cell viability incubated for 48 hrs by MTT assay. It counts as toxicity, cell-based. A digest of the protocol:
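MTT viability assay in HepG2 cells seeded at 1000-4000 per well and allowed to adhere overnight. Compounds were tested at 1000-0.78 µg/mL for 48 h in fresh medium. MTT 0.5 mg/mL was added for 4 h at 37 °C, formazan was dissolved in DMSO, and absorbance was read at 570 nm.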
(In general: Formazan colour is commonly taken as a measure of viable cells.)

In series [7] the test system is Staphylococcus aureus. The experiment in a line: Potency index, ratio of ciprofloxacin MIC to test compound MIC for antibacterial activity against Staphylococcus aureus ATCC 29213. It counts as functional.
Series [8] concerns Staphylococcus aureus. The experiment in a line: Bactericidal activity against Staphylococcus aureus ATCC 29213 assessed as bacterial killing at 8XMIC measured within 6 hrs by time-kill kinetics analysis. The class given is functional, organism-based. Put shortly: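 Time-kill: log-phase cultures at OD600 0.005 were exposed to 1×, 4× and 8× MIC at 37 °C. Viable counts (CFU/ml) were taken by plating 10-fold serial dilutions at 2, 4, 6, 8, 10 and 24 h. Curves plot log10 CFU/ml against time over 24 h.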

The subject of series [9] is Mycobacterium tuberculosis. The experiment in a line: Antimycobacterial activity against Mycobacterium tuberculosis H37Rv ATCC 27294 assessed as inhibition of bacterial growth incubated for 7 days by broth microdilution assay. It counts as functional. The following applies: H37Rv ATCC 27294, 168 h, time 7 day.

Values after ≈ are worked out from the molar mass of the structure shown. Active and inactive are the calls of the source. The rule behind the calls is not given here.

Here are results for 12 compounds from ChEMBL document CHEMBL6114938, “Design, synthesis, and biological evaluation of pyrazole-ciprofloxacin hybrids as antibacterial and antibiofilm agents against Staphylococcus aureus” (RSC Med Chem, 2025).

A word on the MIC: it is the least concentration at which growth counts as inhibited. In the case of `O=C(CN1CCN(c2cc3c(cc2F)c(=O)c(C(=O)O)cn3C2CC2)CC1)Nc1ccc(-n2ccc(-c3ccc(Cl)cc3Cl)n2)cc1`, the results for the minimal inhibitory concentration (MIC) (in series [1]; with Staphylococcus aureus [2]; in the series with Pseudomonas aeruginosa) were 64 µg/mL (≈ 94.7 µM), 16 µg/mL (≈ 23.7 µM) and greater than 128 µg/mL, respectively.
Take `O=C(O)c1cn(C2CC2)c2cc(N3CCNCC3)c(F)cc2c1=O` [CIPROFLOXACIN]: the MIC in the series with Staphylococcus aureus [2] came out at 0.25 µg/mL (≈ 0.754 µM); with Pseudomonas aeruginosa, 0.06 µg/mL (≈ 0.181 µM); in the series on Staphylococcus aureus [4], 2 µg/mL (≈ 6.04 µM). Moreover, the MBIC50 with Staphylococcus aureus [3] stood at 1.06 µg/mL.
On to `COc1cc(OC)c(-c2cc(-c3cn(-c4ccccc4)nc3-c3ccccc3)[nH]c(=N)n2)cc1OC`, for which the minimal inhibitory concentration (MIC) in the series with Staphylococcus aureus [5] amounted to 521 µM (≈ 250 µg/mL).
As usually defined, the CC50 is the concentration that lowers cell viability or growth by half. `COc1cc(-c2ccn(-c3ccc(NC(=O)CN4CCN(c5cc6c(cc5F)c(=O)c(C(=O)O)cn6C5CC5)CC4)cc3)n2)cc(OC)c1OC`: the CC50 at 48 h in [6] was greater than 1000 µg/mL. Besides, the Ratio in the series on Staphylococcus aureus [7] was 2. For the same compound, the minimum inhibitory concentration (MIC) in series [1] came to 0.5 µg/mL (≈ 0.718 µM); in the series with Staphylococcus aureus [2], 0.125 µg/mL (≈ 0.179 µM); in the series with Pseudomonas aeruginosa it was 32 µg/mL (≈ 45.9 µM); in the series on Staphylococcus aureus [4] it was 1 µg/mL (≈ 1.44 µM). Also, in the series with Staphylococcus aureus [3], the MBIC50 is 0.52 µg/mL.
For the compound `O=C(CN1CCN(c2cc3c(cc2F)c(=O)c(C(=O)O)cn3C2CC2)CC1)Nc1ccc(-n2ccc(-c3ccc(F)cc3)n2)cc1`, in [6], the CC50 at 48 h was greater than 1000 µg/mL. The Ratio with Staphylococcus aureus [7] amounted to 2. Also, the MIC in [1] is 1 µg/mL (≈ 1.6 µM); with Staphylococcus aureus [2], 0.125 µg/mL (≈ 0.2 µM); in the series on Pseudomonas aeruginosa, 32 µg/mL (≈ 51.2 µM); in the series on Staphylococcus aureus [4] it was 8 µg/mL (≈ 12.8 µM). Further, the MBIC50 in the series on Staphylococcus aureus [3] is 2.7 µg/mL.
On to `Cc1cc(-c2ccn(-c3ccc(NC(=O)CN4CCN(c5cc6c(cc5F)c(=O)c(C(=O)O)cn6C5CC5)CC4)cc3)n2)ccc1F`, for which the MIC worked out at 4 µg/mL (≈ 6.26 µM) in series [1], 16 µg/mL (≈ 25.1 µM) with Staphylococcus aureus [2] and 128 µg/mL (≈ 200 µM) with Pseudomonas aeruginosa.
For the compound `O=C(CN1CCN(c2cc3c(cc2F)c(=O)c(C(=O)O)cn3C2CC2)CC1)Nc1ccc(-n2ccc(-c3ccccc3)n2)cc1`, the CC50 at 48 h in [6] is greater than 1000 µg/mL. Besides, in the series on Staphylococcus aureus [7], the Ratio is 2. Moreover, the minimal inhibitory concentration (MIC) in series [1] came to 0.5 µg/mL (≈ 0.824 µM); in the series on Staphylococcus aureus [2], 0.125 µg/mL (≈ 0.206 µM); in the series with Pseudomonas aeruginosa it was 8 µg/mL (≈ 13.2 µM); with Staphylococcus aureus [4] it was 0.5 µg/mL (≈ 0.824 µM). Moreover, in the series on Staphylococcus aureus [3], the MBIC50 is 0.27 µg/mL. In the series on Staphylococcus aureus [8], the result was Active.
For the compound `COc1ccc(-c2ccn(-c3ccc(NC(=O)CN4CCN(c5cc6c(cc5F)c(=O)c(C(=O)O)cn6C5CC5)CC4)cc3)n2)cc1`, the MIC in series [1] worked out at 8 µg/mL (≈ 12.6 µM); in the series on Staphylococcus aureus [2], 4 µg/mL (≈ 6.28 µM); with Pseudomonas aeruginosa it was 32 µg/mL (≈ 50.3 µM).
With `CC/C(=C(\c1ccccc1)c1ccc(OCCN(C)C)cc1)c1ccccc1` [TAMOXIFEN], the CC50 at 48 h in series [6] worked out at 3.7 µg/mL (≈ 9.95 µM).
`O=C(CN1CCN(c2cc3c(cc2F)c(=O)c(C(=O)O)cn3C2CC2)CC1)Nc1ccc(-n2ccc(-c3ccc4c(c3)OCO4)n2)cc1`: the CC50 at 48 h in series [6] was greater than 1000 µg/mL. Besides, the minimal inhibitory concentration (MIC) in [1] came out at 32 µg/mL (≈ 49.2 µM); in the series on Staphylococcus aureus [2], 0.5 µg/mL (≈ 0.768 µM); in the series on Pseudomonas aeruginosa, 64 µg/mL (≈ 98.4 µM); in the series with Staphylococcus aureus [4], 32 µg/mL (≈ 49.2 µM). Moreover, the MBIC50 with Staphylococcus aureus [3] turned out to be 1.84 µg/mL.
Take `O=C(Nc1ccc(-n2ccc(-c3cc4ccccc4o3)n2)cc1)c1cc([N+](=O)[O-])cc([N+](=O)[O-])c1`: the MIC in series [9] is 0.03 µg/mL (≈ 0.0639 µM).
As to `NNC(=O)c1ccncc1` [ISONIAZID], the MIC in series [1] amounted to 0.034 µg/mL (≈ 0.248 µM).
